From PubChem BioAssay AID504365 (Broad Institute, 2011)
Calls of active or inactive are those of the source.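 How the source made its calls: active means fitted curve reaches 10% of the positive control caspase activation at or below the top valid tested dose; inactive means signal shifts the opposite way, plus the rest.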

Experiments:
[1] = caspase-3/7 activation in Mel501 cells, dose response, orthogonal assay for A1 inhibitor project, cell-based, luminescence, dry powder, set 2 (AID 504365); settings: Mel501 cells, caspase-3/7 Glo luminescence, 6 h
In short: (§1)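 material = Mel501 human cell line, caspase-3/7 luminescence assay | amount = 2500 Mel501 cells per well | medium = RPMI-1640, 10% FBS, TSA | doses = pin-transferred compound | incubation = 6 h compound (37 °C, 5% CO2), then 1 h Caspase-Glo | technique = Caspase-Glo 3/7 luminescence | read-out basis = caspase activation from luminescence increase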

[2] = test system: Mel501 cells, caspase-3/7 Glo luminescence, 6 h; experiment: as above
In short: as §1

COc1c([N+](=O)[O-])c(=O)n(C)c2ccccc12
caspase activation ([1]; at 35 µM (top of the series)): -0.501% (inactive)

Cn1c(=O)c(Sc2ccccn2)c(Sc2ccccn2)c2ccccc21
caspase activation ([1]; at 35 µM (top of the series)): -2.24% (inactive)

Cn1c(=O)c([N+](=O)[O-])c(S(C)(=O)=O)c2ccccc21
caspase activation ([1]; at 35 µM (top of the series)): -1.8% (inactive)

COCCn1c(=O)c([N+](=O)[O-])c(Sc2ccc(C)cc2)c2ccccc21
caspase activation ([1]; at 35 µM (top of the series)): -1.69% (inactive)

COc1nc2ccccc2c(Cl)c1[N+](=O)[O-]
caspase activation ([1]; at 35 µM (top of the series)): -1.96% (inactive)

COc1ccc(CCNc2nc(N3CCCC3)nc(N3CCCC3)n2)cc1OC
caspase activation ([1]; at 35 µM (top of the series)): 0.012% (inactive)

COc1nc2ccccc2c(Sc2ccc(C)cc2)c1[N+](=O)[O-]
caspase activation ([1]; at 35 µM (top of the series)): -2.73% (inactive)

O=c1[nH]c2ccccc2c(O)c1[N+](=O)[O-]
caspase activation ([1]; at 35 µM (top of the series)): -2.05% (inactive)

Cc1ccc(Sc2c([N+](=O)[O-])c(=O)n(Cc3ccccc3)c3ccccc23)cc1
caspase activation ([1]; at 35 µM (top of the series)): -2.41% (inactive)

O=c1[nH]c2ccccc2c(Cl)c1[N+](=O)[O-]
AC10 [2]: > 35 µM (inactive)

Cc1ccc(Sc2c([N+](=O)[O-])c(=O)n(C)c3ccccc23)cc1
caspase activation ([1]; at 35 µM (top of the series)): -1.78% (inactive)

Cn1c(=O)c([N+](=O)[O-])c(Sc2ccccn2)c2ccccc21
caspase activation ([1]; at 35 µM (top of the series)): -1.77% (inactive)

Cc1ccc(S(=O)(=O)c2c([N+](=O)[O-])c(=O)n(C)c3ccccc23)cc1
caspase activation ([1]; at 35 µM (top of the series)): -0.501% (inactive)

Cn1c(=O)c([N+](=O)[O-])c(Cl)c2ccccc21
AC10 [2]: > 35 µM (inactive)

COCCn1c(=O)c(Sc2ccc(C)cc2)c(Sc2ccc(C)cc2)c2ccccc21
caspase activation ([1]; at 35 µM (top of the series)): -1.29% (inactive)

C/C(=N\Nc1nc(N2CCCCC2)nc(N2CCCCC2)n1)c1ccc(F)cc1
caspase activation ([1]; at 35 µM (top of the series)): -1.18% (inactive)

COCCn1c(=O)c([N+](=O)[O-])c(Cl)c2ccccc21
caspase activation ([1]; at 35 µM (top of the series)): 6.5% (inactive)

Cc1ccc(Sc2c(Sc3ccc(C)cc3)c3ccccc3n(Cc3ccccc3)c2=O)cc1
caspase activation ([1]; at 35 µM (top of the series)): -1.23% (inactive)

CCn1c(=O)c([N+](=O)[O-])c(Cl)c2ccccc21
caspase activation ([1]; at 35 µM (top of the series)): 2.55% (inactive)

COc1ccc(CCNc2nc(N3CCOCC3)nc(N3CCOCC3)n2)cc1OC
caspase activation ([1]; at 35 µM (top of the series)): 0.627% (inactive)

O=c1c([N+](=O)[O-])c(Cl)c2ccccc2n1Cc1ccccc1
AC10 [2]: 30.2 µM

CCn1c(=O)c([N+](=O)[O-])c(Sc2ccc(C)cc2)c2ccccc21
caspase activation ([1]; at 35 µM (top of the series)): -0.736% (inactive)

CCn1c(=O)c(Sc2ccc(C)cc2)c(Sc2ccc(C)cc2)c2ccccc21
caspase activation ([1]; at 35 µM (top of the series)): -1.83% (inactive)

Cc1ccc(Sc2c(Sc3ccc(C)cc3)c3ccccc3n(C)c2=O)cc1
caspase activation ([1]; at 35 µM (top of the series)): -1.69% (inactive)

COc1ccc(N2CCN(c3nc(NCCc4ccc(OC)c(OC)c4)nc(N4CCOCC4)n3)CC2)cc1
caspase activation ([1]; at 35 µM (top of the series)): -1.94% (inactive)

CC1(C)CCC(c2ccc(Cl)cc2)=C(CN2CCN(c3ccc(C(=O)NS(=O)(=O)c4ccc(N[C@H](CCN5CCOCC5)CSc5ccccc5)c(S(=O)(=O)C(F)(F)F)c4)cc3)CC2)C1
caspase activation ([1]; at 16 µM (top of the series)): 0.95% (inactive)

O=C(COc1ccc(Cl)cc1Cl)NNc1nc(N2CCOCC2)nc(N2CCOCC2)n1
caspase activation ([1]; at 35 µM (top of the series)): -1.89% (inactive)
